According to paper PMC8892239 (EFSA Journal, 2022):

Experiments:
[1] = Residues of EQ and metabolites/TPs in cattle tissues; assay type: in vivo
[2] = Residues of EQ and metabolites/TPs in piglet tissues; assay type: in vivo; conditions: piglets
bone marrow = experiment: In vivo micronucleus assay; parameters: species or system rat; conditions: 20 mg/kg bw once by oral gavage
In short: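 Female rats were dosed twice by oral gavage, 24 h apart, with vehicle or 87.5, 175 or 350 mg/kg bw. Cyclophosphamide 20 mg/kg bw was given once by gavage as positive control. Five groups of five animals. Micronuclei and the PCE/NCE ratio were scored.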

[3] = ref Regulation (EC) No 1272/2008; cited from earlier work

SMILES: CCOC1=CC(=O)C2=NC(C)(C)C=C(C)C2=C1 [Metabolite A, 6‐ethoxy‐2,2,4‐trimethyl‐quinolin‐8‐one]
- concentration at 42 days ([1]; Holstein, bovine, liver, oral, 50 mg EQ/kg complete feed): 121 ng/g
- residue in muscle, highest value ([1]; cattle, control (0 mg EQ/kg feed), 42 days, LOQs as above): ˂ LOQ
- residue in muscle ([2]; control feed (0 mg EQ/kg), 42 days, mean ± SD, LOQs as above): ˂ LOQ
- residue in muscle ([2]; feed with 50 mg EQ/kg for 42 days, LOQs 1.5 to 2 µg EQ, EQDM, metabolite A/kg, 0.5 µg EQI/kg): ˂ LOQ

SMILES: O=P1(N(CCCl)CCCl)NCCCO1 (stereo not drawn) [Cyclophosphamide, cyclophosphamide]
- number of micronuclei (positive control) (bone marrow): statistically significant increase

SMILES: CCOc1ccc(N)cc1 [p‐phenetidine]
- germ cell mutagenicity classification [3]: Muta. 2
